Source: PubChem BioAssay (several laboratories)
The full list was thinned out, with hits kept by preference.
NALP1 yeast inh – blocks the NALP1 inflammasome reconstituted in yeast; AID 2071; inhibition, % at 10 µM; S. cerevisiae NALP1/ASC/caspase-1 growth, X-gal OD620, 72 h; 280,000 compounds, 0.61% hits; in the data active = inhibition mostly above about 24%, no sharp cut-off; inactive = mostly below about 32%
Calb FLC – affects C. albicans growth with fluconazole. growth inhibition, % (test concentration not listed). C. albicans CaCi-2 + fluconazole, Alamar Blue growth, 48 h. 300,000 compounds, 0.57% hits;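 active = growth inhibition above about 58% in most replicates, limit read from the data, passing the limit was not always enough; inconclusive = exactly half the replicates above a set limit; inactive = most replicates below a set limit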;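 note: all wells also contain fluconazole at 8 µg/ml as a sub-toxic cotreatment; 0% = median of DMSO wells and 100% = median of geldanamycin control wells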
L major viab – inhibitors of Leishmania major promastigote growth | Leishmania major promastigotes, resazurin fluorescence viability | inhibition, % at 10 µM | 200,000 compounds, 9% hits | AID 1063; in the data active = inhibition above about 50%;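 note: promastigotes grown with compound for 44 hours at 28 °C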
PolyA inh – yeast polyadenylation inhibition. S. cerevisiae SKY197-pL101 polyadenylation reporter, beta-gal luminescence; efflux-impaired pdr1/pdr3 knockout yeast; score 100 = 6 SD above DMSO. activity score, % at 12 µM. 300,000 compounds, 0.02% hits;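 active = lowest replicate activity score at least 50, where 100 means six control SD above control mean; inconclusive = lowest score under 50 but half or more replicates reach 50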;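 note: yeast exposed to compound for 9 h at 30 °C; higher score means more reporter readthrough which indicates perturbed polyadenylation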
NLRP3 yeast inh – inhibitors of NALP3 inflammasome in yeast; Yeast reconstituted NLRP3/ASC/caspase-1, beta-gal luminescence, 24 h; inhibition, % at 10 µM; 330,000 compounds, 0.39% hits;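 active = inhibition of 50% or more; inactive = inhibition below 50%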;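 note: plate controls were induced DMSO wells for no effect and uninduced yeast grown without galactose for full effect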
T cruzi repl – blocks replication of Trypanosoma cruzi. inhibition, % (concentration not given with the values). 300,000 compounds, 1.4% hits. T. cruzi beta-gal in NIH3T3, luminescence, 90 h;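 active = mean inhibition across valid replicates above about 55%, limit read from the data; inconclusive = mean below that limit but half or more replicates reach it; inactive = mean below it, under half of replicates reach it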;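 note: signal also drops with host cell toxicity which is not excluded here; 0% = plate median of DMSO wells and 100% = zero luminescence signal; higher percent means less beta-gal luminescence so fewer parasites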
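Read-out: Parasite load inhibition, % | Test system: Mouse NIH/3T3 fibroblasts infected with β-gal-expressing T. cruzi Tulahuen C4 | Amount: 5,000 cells/well | Medium: DMEM, 2% fetal bovine serum | Signal: GalScreen β-gal luminescence, detergent lysis, 60 min | Timing: 3 h attach, ≥90 h co-culture | Also added: Tulahuen C4 trypomastigotes, 5000/well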
Numbers without * were called inactive; ? = inconclusive; / = no result given.

SMILES	NALP1 yeast inh	Calb FLC	L major viab	PolyA inh	NLRP3 yeast inh	T cruzi repl
O=C(CN1C(=O)COc2ccccc21)NCCCN1CCN(Cc2ccccc2)CC1	9.0	-3.4	3.0	-13.3	-8.6	2.1
N#Cc1ccccc1NC(=O)C1CC(=O)N(c2ccc3c4c(cccc24)CC3)C1 (configuration not stated)	-1.1	25.8	57.4*	4.2	7.4	-15.5
CC(C)Cc1nnc(NC(=O)CCC(=O)N2CCN(Cc3ccccc3)CC2)s1	4.2	-1.0	/	1.1	6.9	20.1
CCCCOc1ccc(CSC(CC(=O)O)C(=O)O)cc1 (configuration not stated)	10.7	-4.9	-8.1	8.2	-6.4	-2.3
COc1cc2c(cc1OC)C(COc1ccc(F)cc1)N(C(=O)c1ccco1)CC2 (configuration not stated)	41.6	9.5	17.2	3.0	4.6	15.0
CC(C)(C)C1CCc2c(sc3nc(SCC(=O)O)nc(N)c23)C1 (configuration not stated)	-95.3	-0.1	/	-5.8	-1.8	44.5
Cc1ccc(S(=O)(=O)CC(C)N2CCN(C3CCCCC3)CC2)cc1 (configuration not stated)	1.2	-16.9	90.4*	-11.9	18.0	3.7
CN(C)c1ccc(C2CC(c3cccc(NS(C)(=O)=O)c3)=NN2C(=O)c2ccccc2)cc1 (configuration not stated)	-1.0	2.1	59.8*	-18.7	-2.8	13.0
CCCOc1ccc(C(=O)OCCN2CCCCC2)c(O)c1	/	-19.0	/	-1.8	14.6	18.9
CC1CCCCN1CCCNC(=O)c1cc(Br)c(Br)[nH]1 (configuration not stated)	-11.7	7.2	92.7*	-7.9	7.9	8.6
CCn1c(NC(=O)C(C)C)c(-c2ccccc2)c(=O)c2ccccc21	10.1	18.9	/	3.1	16.2	/
CC(C#N)Sc1ccc(S(=O)(=O)N(C)C2CCCCC2)cn1 (configuration not stated)	/	/	/	/	24.2	/
Cc1ccc(/C=C/c2ccc(=O)n(Cc3ccc(F)cc3)n2)cc1	8.7	0.0	-2.3	-5.2	3.1	-4.7
Cc1ccc2c(C)c(C(=O)N(Cc3cccs3)C3CCS(=O)(=O)C3)oc2c1 (configuration not stated)	11.3	1.7	87.9*	-14.0	-3.4	9.1
CN(/N=C/c1ccc([N+](=O)[O-])o1)c1ccccc1	5.0	6.6	70.6*	-32.9	35.8	60.0*
O=C(CNC(=O)c1ccccc1F)OC(C(=O)Nc1cc(C(F)(F)F)ccc1Cl)c1ccccc1 (configuration not stated)	40.6*	-24.2	-1.4	-23.5	-17.4	-1.8
CC(=O)Nc1ccc(NC(=S)NC(=O)c2ccc([N+](=O)[O-])cc2)cc1	26.8	-1.1	62.7*	6.9	16.9	9.0
CN1CCN(c2ncnc3c2cnn3-c2ccc(Cl)cc2)CC1	8.6	-12.4	88.2*	2.1	26.4	25.1
Cc1ccccc1N(CC(=O)N/N=C/c1ccc(Cl)cc1)C(=O)c1ccccc1	-2.5	43.9	67.5*	15.7	17.4	14.8
COc1ccc(OS(=O)(=O)Cc2ccccc2)cc1	14.4	-8.9	/	-0.2	29.6	-13.8
Cc1ccc(OCCN2CCN(C)CC2)c([N+](=O)[O-])c1	45.2	5.7	95.1*	8.2	30.3	16.3
CCN(CC)CCN1C(=O)C(=O)/C(=C(/O)c2cccc(OC)c2)C1c1ccccn1 (configuration not stated)	15.8	-2.5	4.3	6.0	-3.2	-14.8
C=Cc1ccc(Cn2c(=O)n(C)c(=O)c3sccc32)cc1	10.6	-3.5	/	-6.2	25.9	11.7
N#CC1=C(N)N(c2ccccc2)C2=C(C(=O)CCC2)C1c1cccs1 (configuration not stated)	/	-12.1	73.5*	9.2	2.1	20.0
COc1ccc(OC)c(/C=C2\SC(=S)N(NS(=O)(=O)c3ccc(C)cc3)C2=O)c1	-11.8	88.7*	/	-13.6	11.9	1.8
SMILES	NALP1 yeast inh	Calb FLC	L major viab	PolyA inh	NLRP3 yeast inh	T cruzi repl
CC(C)(C)c1ccc(S(=O)(=O)N(CCCN2CCOCC2)Cc2cccs2)cc1	24.7	-2.9	94.8*	-5.6	10.1	31.1
C=CCNC(=S)N/N=C1\CCS(=O)(=O)c2ccccc21	9.4	5.7	/	5.7	3.0	-4.4
Cc1ccc(N/C(SCc2ccccc2C)=C(/C#N)C(=O)NCc2ccco2)cc1C	1.0	-0.3	12.6	1.1	14.0	60.4*
O=C(N/N=C1/CC(c2ccccc2)Oc2ccccc21)C1CC1 (configuration not stated)	17.9	16.6	44.5	-12.5	16.7	-13.7
Cc1ccc(N/C(N)=N/c2nc(C)cc(N3CCCCC3)n2)c(C)c1	7.8	13.9	100.4*	-0.5	2.4	68.9*
Cc1ccc(C(C)C)c(OCC(O)CN2CCOCC2)c1 (configuration not stated)	7.7	14.1	87.6*	-6.7	-2.1	4.2
COC(=O)C1=C(C(=O)OC)C(c2cc(Br)ccc2O)c2sc(=O)[nH]c2S1 (configuration not stated)	18.7	/	65.4*	/	/	/
COc1cc(OC)cc(-c2nnc(SCC(=O)Nc3cccc(C(=O)O)c3)s2)c1	3.4	-14.6	-9.9	7.7	24.3	2.6
CN(C)CCCn1c(=O)n(CCc2ccccc2)c(=O)c2c3c(sc21)CCCCC3	7.9	1.5	/	5.3	9.1	60.8*
Cc1ccsc1/C=N/NS(=O)(=O)c1ccc([N+](=O)[O-])cc1	29.3	101.2*	45.7	11.7	1.5	-1.4
CN(CC(=O)N1CCCCCC1)S(=O)(=O)c1ccccc1	23.0	-11.6	/	-2.6	-25.1	4.2
Cc1ccc(C(=O)/C=C/c2cc(C#N)n(C)c2C)cc1	-2.8	2.8	/	-17.6	36.7	9.0
CCOC(=O)C1(CCOc2ccccc2)CCN(Cc2ccc(OC)cc2)CC1	/	-5.8	/	-20.7	/	39.8
CN1CCCN(C(=O)c2ccc(Cl)c(S(=O)(=O)N(C)c3ccccc3)c2)CC1	14.3	1.3	72.4*	7.7	2.4	35.7
CCN(CC)c1ccc(/C=N/N2CCN(Cc3ccccc3)CC2)cc1	9.1	-11.6	8.8	-16.5	36.2	15.9
O=C(Nc1nc(-c2ccncc2)cs1)c1ccco1	7.4	3.7	8.5	0.3	11.3	9.5
COc1ccc2oc(=O)c(-c3nc4ccccc4o3)cc2c1	17.6	-28.4	97.6*	-22.6	36.5	-7.3
COC(=O)c1scc2c(=O)cc(C(F)(F)F)[nH]c12	-16.5	-8.6	/	-14.4	-3.3	1.2
CC(Sc1nc(N)cc(=O)[nH]1)C(=O)NNC(=O)c1cccc(Cl)c1 (configuration not stated)	/	/	/	/	-4.7	/
O=c1[nH]c(N/N=C\c2ccc3c(c2)OCO3)nc2ccccc12	16.1	-9.5	51.2*	-12.0	-0.4	2.3
O=C(Nc1cnn(Cc2ccc(F)cc2)c1)C(c1ccccc1)c1ccccc1	2.5	2.1	51.3*	27.5	14.7	5.2
COc1ccc(S(=O)(=O)N(C)C[C@H]2Oc3ccc(NC(=O)Nc4ccc5c(c4)OCO5)cc3C(=O)N([C@H](C)CO)C[C@@H]2C)cc1	/	/	/	/	16.8	/
CCOC(=O)c1cc(CC)sc1/N=C/c1c(O)ccc2ccccc12	18.1	1.0	63.5*	-21.5	6.2	7.7
Nc1ncnc(Sc2ncccn2)c1[N+](=O)[O-]	5.3	84.8*	59.3*	-7.0	/	37.5
O=C(Nc1ccc(N2CCCCC2)c(S(=O)(=O)Nc2ccccc2Cl)c1)c1cccnc1	/	/	/	/	4.9	/
